Compounds with a hit are over-represented: about 0.55% of the library has one in this group of screens.
TRPML3 agonist: human mucolipin-3 channel agonism; activation, % at 3 µM; actives 0.29% (n = 220,000); HEK293 TRPML3-YFP, Fluo-8 calcium fluorescence; 100% = the carbachol control signal; Q8TDD5;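 active = activation above its plate's cutoff, the mean activation of the plate's test wells plus 3 SD, cut at about 12% in these data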
Target sequence (Q8TDD5 whole entry, looked up): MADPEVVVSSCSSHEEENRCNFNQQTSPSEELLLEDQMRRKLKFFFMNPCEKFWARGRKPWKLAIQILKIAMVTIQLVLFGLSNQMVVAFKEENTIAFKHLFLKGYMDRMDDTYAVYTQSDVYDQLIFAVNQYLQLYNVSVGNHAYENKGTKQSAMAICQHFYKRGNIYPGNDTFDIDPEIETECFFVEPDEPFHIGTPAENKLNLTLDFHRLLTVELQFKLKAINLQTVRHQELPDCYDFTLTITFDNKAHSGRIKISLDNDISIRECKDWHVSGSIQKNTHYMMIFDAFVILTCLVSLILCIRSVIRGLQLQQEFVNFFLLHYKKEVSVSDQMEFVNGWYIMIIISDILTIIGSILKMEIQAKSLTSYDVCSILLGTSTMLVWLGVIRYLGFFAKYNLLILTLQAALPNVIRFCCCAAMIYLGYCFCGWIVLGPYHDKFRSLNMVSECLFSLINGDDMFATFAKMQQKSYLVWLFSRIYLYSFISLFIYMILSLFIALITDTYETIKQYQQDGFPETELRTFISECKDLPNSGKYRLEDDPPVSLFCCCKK
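system = HEK293 cells stably carrying human TRPML3-YFP | doses = one concentration, 3 µM nominal, 0.3% DMSO | timing = dye loading 1 h 37 °C then 30 min ambient, 125 s read | detection = Fluo-8 calcium dye fluorescence, ex 470-495, em 515-575 nm | benchmarks = high control carbachol 87 µM, low control DMSO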
zfTRPN1 agonist: activates the zebrafish TRPN1 channel | HEK293 zebrafish TRPN1-YFP, Fluo-8 calcium fluorescence; 100% = response to 87 µM carbachol | activation, % at 3 µM | actives 0.18% (n = 220,000) | AID 1424;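 active = activation above its plate's cutoff, the mean activation of test wells on that plate plus 3 SD, cut at about 19% in these data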
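Material: zebrafish TRPN1-YFP in HEK293 cells; Doses: single test compound dose, 3 µM nominal, 0.3% DMSO; Timing: dye loading 1 h at 37 °C, then 30 min room temperature; Technique: intracellular calcium fluorescence with Fluo-8; Benchmarks: high carbachol 87 µM, low DMSO alone.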
OXTR potentiate: potentiates the human oxytocin receptor response; activation, % at 3 µM; P30559; actives 0.061% (n = 320,000); CHO-OTR cells, Fluo-8 calcium fluorescence, potentiator mode; 0% = oxytocin EC15, 100% = EC100;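 active = activation above that plate's cutoff, the mean activation of tested compounds plus 3 SD, cut at about 6.6% in these data, passing the limit was not always enough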
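Measured by – Fluo-8 calcium dye fluorescence · Test system – human OTR in CHO cells · Dosing – one concentration, 3.0 µM compound · Controls – EC15 oxytocin alone as 0%, 75 nM oxytocin as 100% · Evaluation – normalized max/min fluorescence ratio, % activation · Timing – 6 min pre-incubation, 100 s read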
V1R ag counter: activates human V1a receptor in oxytocin agonist counter-screen. CHO-V1R cells, Fluo-8 calcium fluorescence, agonist mode; 0% DMSO, 100% 3 nM vasopressin. activation, % at 3 µM. actives 0.25% (n = 320,000). AID 2797;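 active = activation above the mean activation of all tested compounds plus 3 SD, per screening run, cut at about 20% in these data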;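 note: signal is peak over basal fluorescence ratio across a 100 second FLIPR read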
OXTR agonist: agonists of human oxytocin receptor; CHO-OTR cells, Fluo-8 calcium fluorescence; normalized: DMSO 0%, oxytocin 100%; activation, % at 3 µM; actives 0.32% (n = 320,000); AID 2435;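 active = activation above the mean of all tested compounds plus 3 SD, cutoff set per screening run, cut at about 20% in these data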;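 note: peak over basal fluorescence ratio from a 100 s FLIPR kinetic read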
TRPN1 ag 2: activates zebrafish TRPN1, counter-screen for TRPML3 agonists; HEK293 zebrafish TRPN1-YFP, Fluo-8 calcium fluorescence; scaled: carbachol wells 100%, DMSO wells 0%; actives 10% (n = 310); shares compounds with TRPML3 agonist; activation, % at 3 µM; AID 1525;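 active = mean activation over replicates above a set limit taken from the earlier TRPN1 channel primary screen, cut at about 19% in these data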
TRPML3 ag conf: confirmation of human TRPML3 channel agonists; shares compounds with TRPML3 agonist; HEK293 TRPML3-YFP, Fluo-8 calcium fluorescence; 100% set by carbachol, 0% by DMSO; activation, % at 3 µM; actives 80% (n = 310); AID 1526;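 active = activation above a set limit derived from the earlier primary screen, cut at about 12% in these data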
A number is an active result; 0 = inactive; - = no result shown.

SMILES	TRPML3 agonist	zfTRPN1 agonist	OXTR potentiate	V1R ag counter	OXTR agonist	TRPN1 ag 2	TRPML3 ag conf
Cc1cc(=O)oc2cc(OC(C)C(=O)NC3(C#N)CCCCC3)ccc12 (stereo not drawn)	-	-	0	0	0	-	-
COc1ccc(S(=O)(=O)NCCC(=O)N2CCCN(C)CC2)cc1	-	-	0	0	0	-	-
O=C1CNC(=O)/C(=C\c2ccccc2)N1	-	-	0	0	0	-	-
Cc1ccc(C2=CC(c3ccc(N(C)C)cc3)n3nnnc3N2)cc1 (stereo not drawn)	18	0	0	0	0	0	0
COC(=O)C1(C(C[N+](=O)[O-])c2ccco2)C(=O)NCC1c1ccccc1 (stereo not drawn)	17	0	0	0	0	0	23
Cc1ccc(S(=O)(=O)N2CCC(C)CC2)cc1[N+](=O)[O-]	93	0	-	-	-	0	87
Cc1ccc(Cl)cc1N1CCN(S(C)(=O)=O)CC1	0	0	0	0	0	-	-
COc1ccc(CNC(=S)NCc2ccc(Cl)cc2)cc1OC	-	-	0	0	0	-	-
CC(NC(=O)COC(=O)c1nc(Cl)ccc1Cl)c1ccccc1 (stereo not drawn)	-	-	0	0	0	-	-
COc1ccc2c(c1)C(C)=CC(C)(C)N2C(=O)CSc1nnc(-c2ccc(C)cc2)o1	37	0	0	0	0	0	48
Cc1cc(N2CCOCC2)nc(NCc2ccccc2)n1	16	0	0	0	0	21	15
O=C1N/C(=C/c2ccc(N3CCCC3)cc2)C(=O)N1c1ccccc1	0	0	0	0	0	-	-
CCN(C[C@H]1N[C@@](CC)(C(=O)OC)[C@H]2C(=O)N(C)C(=O)[C@@H]12)C(=O)Nc1ccccc1	-	-	0	0	0	-	-
O=C(O)c1csc(N/N=C/c2ccc(Br)cc2)n1	32	0	-	-	-	0	42
Cc1cc(N2CCOCC2)nc(N)n1	12	0	0	0	0	0	0
COc1cccc(OCC(O)CN2CCC(CN3C(=O)c4cccc5cccc(c45)C3=O)CC2)c1 (stereo not drawn)	0	0	0	0	0	-	-
OCc1cn(-c2ccccc2)nc1-c1ccc(-c2nn(-c3ccccc3)cc2CO)cc1	0	0	0	0	0	-	-
O=C(COC(=O)C12CC3CC(CC(Br)(C3)C1)C2)Nc1c(F)cccc1F	-	-	0	0	0	-	-
Cc1ccc(S(=O)(=O)N2CCCCCC2)cc1[N+](=O)[O-]	12	0	0	0	0	0	19
CCCCCCSc1ccc([C@H]2N[C@@](C)(C(=O)OC)[C@H]3C(=O)N(CC)C(=O)[C@@H]23)cc1	-	-	0	0	0	-	-
O=C(OCCN1C(=O)c2cccc3c(N4CCOCC4)ccc(c23)C1=O)c1cc(Cl)cc(Cl)c1	0	0	-	-	-	-	-
CCCOc1ccc(-c2c(C(=O)N/N=C/c3ccc(OCC)cc3)nnn2-c2nonc2N)cc1	0	0	0	0	0	-	-
N#CC/C(N)=N/Nc1nc2ccccc2nc1Cc1ccccc1	-	-	0	0	0	-	-
CCOc1ccccc1N(CC(=O)NC1CCCCC1)C(=O)c1nsc(Cl)c1Cl	43	0	0	0	0	0	36
O=C(Nc1cccnc1)c1ccc(COc2cc(Cl)ccc2Cl)o1	0	0	0	0	0	-	-
SMILES	TRPML3 agonist	zfTRPN1 agonist	OXTR potentiate	V1R ag counter	OXTR agonist	TRPN1 ag 2	TRPML3 ag conf
CC(C)(C)c1ccc(C(=O)NNC(=O)CNC(=O)c2cccs2)cc1	-	-	0	0	0	-	-
CCN(C(=O)c1cnc(OC)cc1C(F)(F)F)c1ccc(Cl)cc1Cl	39	0	0	0	0	0	47
CC1CC(=O)Nc2ccccc2N1C(=O)CSc1nnnn1C(C)C (stereo not drawn)	-	-	0	0	0	-	-
Cc1cc(C)cc(N(CC(=O)N2CCOCC2)S(=O)(=O)c2ccccc2)c1	35	0	0	0	0	0	46
Cc1ccc(S(=O)(=O)c2c(C)cc(C)nc2Oc2cccc(C(F)(F)F)c2)cc1	14	0	0	0	0	0	42
O=C(OCc1nnc(-c2cccs2)o1)C1=NN(c2ccccc2)C(=O)CC1	-	-	0	0	0	-	-
O=C1c2ccccc2CCCC12N=NCC2c1cccc2ccccc12 (stereo not drawn)	56	0	0	0	0	0	67
CN(CCOc1ccccc1)c1ccc(S(=O)(=O)N2CCCCC2)cn1	26	0	0	0	0	0	52
COc1ccc(OC)c(S(=O)(=O)N2CCCc3ccccc32)c1	48	0	0	0	0	0	56
COc1ccc(S(=O)(=O)N2CCC(C)CC2)cc1Br	66	0	0	0	0	0	106
Oc1c(C=C2N=c3ccccc3=N2)sc(=S)n1-c1ccccc1	0	0	0	0	0	-	-
CCOC(=O)[C@H]1[C@H]2COc3ccc(Br)cc3[C@@H]2N2C(=O)CN(Cc3ccc(F)cc3)C(=O)[C@@]12C	-	-	0	0	0	-	-
CCCC(=O)Oc1c(S(=O)(=O)c2ccc(C)cc2)c(C)nn1C(C)(C)C	26	0	0	0	0	0	84
Cc1cc(C)cc(N(CC(=O)N2CCC(C)CC2)S(=O)(=O)c2ccccc2)c1	0	0	0	0	0	-	-
O=C1C=C(NC2=CC3OC(c4ccccc4)OCC3OC2=O)CCC1 (stereo not drawn)	30	0	0	0	0	0	0
CCOc1ccc(NS(=O)(=O)c2ccc(C(=O)N3CCCCCC3)cc2)cc1	-	-	0	0	0	-	-
CCn1c(=O)cc(OCC(=O)Nc2ccc(OC)c(OC)c2)c2ccccc21	23	0	0	0	0	0	23
Cc1ccc(Cl)cc1N1CCN(S(=O)(=O)N2CCCCC2)CC1	30	0	0	0	0	0	111
Cc1nc(NC(=O)c2csc3ccccc23)sc1C	18	0	0	0	0	0	28
Oc1ccc(C[C@H]2CNCCN2CCC23CC4CC(CC(C4)C2)C3)cc1	-	-	0	0	0	-	-
CCOC(=O)/C(C#N)=C/C=C1\C=Cc2ccccc2N1CC	0	0	0	0	0	-	-
CC(C)C(NC(=O)c1ccc(Cl)cc1Cl)C(=O)N1CCN(S(=O)(=O)c2ccccc2)CC1 (stereo not drawn)	-	-	0	0	0	-	-
CC1CC(C)(C)N(C(=O)CN2C(=O)c3ccccc3C2=O)c2ccccc21 (stereo not drawn)	210	0	0	0	0	97	205
COc1ccc(C2C(C(C)=O)=C(C)N=c3s/c(=C\c4cc(C)n(C)c4C)c(=O)n32)c(OC)c1 (stereo not drawn)	16	0	0	40	35	28	18
Cc1ccc(S(=O)(=O)N(CC(=O)N2CCCCC2)c2cccc(C)c2)cc1	127	0	0	0	0	0	139
CC1=CC(C)(C)N(C(=O)CN2C(=O)c3ccccc3C2=O)c2ccccc21	67	0	0	0	0	0	92
Cc1cc2nc3c(=O)[nH]c(=O)[nH]c3nc2c([N+](=O)[O-])c1N	12	0	-	-	-	0	0

High-throughput results: PubChem, The Scripps Research Institute Molecular Screening Center
